Measured values published in ChEMBL document CHEMBL3352816, “Synthesis and antiproliferative activity of imidazo[2,1-b][1,3,4]thiadiazole derivatives” (Bioorg Med Chem Lett, 2014).
Active and inactive are the calls of the source. The rule behind the calls is not given here.

Key:
REH [1] = assay: Induction of apoptosis in human REH cells assessed as loss of mitochondrial membrane potential at 1 uM after 48 hrs using Jc-1 staining by flow cytometric analysis; format: functional, cell-based
Summary of the method: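 Mitochondrial membrane potential in Reh cells after 48 h at 0.1, 0.5, 1 and 5 µM. Cells stained with JC-1 and analysed by flow cytometry as the ratio of red (aggregate) to green (monomer) fluorescent cells. 2,4-DNP-treated cells served as positive control.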

[2] = Growth inhibition of human Colon cancer cells; format: functional; conditions: Cancer cell lines
REH [3] = assay: Cytotoxicity against human REH cells assessed as reduction in cell viability at 0.1 to 10 uM by trypan blue exclusion assay; format: functional, cell-based; conditions: TDE = time-dependent effect
Summary of the method: (§1)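 Reh, K562 and Nalm6 leukemic cells were treated with 10, 50, 100 and 250 µM or with 0.1, 0.5, 1, 5 and 10 µM (compounds dissolved in DMSO). Viability was scored by trypan blue after 24, 48 and 72 h. DMSO-treated cells served as vehicle control.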

K562 [4] = assay: Cytotoxicity against human K562 cells assessed as reduction in cell viability after 24 to 72 hrs by trypan blue exclusion assay; format: functional, cell-based; summary of the method: as §1
[5] = Growth inhibition of human NSCLC cells; format: functional
[6] = Growth inhibition of human Breast cancer cells; format: functional; conditions: Cancer cell lines
REH [7] = assay: Induction of apoptosis in human REH cells assessed as reduction of KU70 protein expression at 1 uM after 48 hrs by Western blot analysis; format: functional, cell-based
Summary of the method: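 Reh cells exposed 48 h to 500 nM or 1 µM, with DMSO-treated cells as control; cell lysates probed by western blot with specific primary antibodies against KU70, PARP1, caspases 3, 8 and 9, BID and FAS; tubulin shown as loading reference.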

REH [8] = assay: Induction of apoptosis in human REH cells assessed as early apoptotic cells at 1 uM after 48 hrs using annexin-v-FITC/propidium iodide by FACS analysis (reference value: 6.05 %); format: functional
K562 [9] = assay: Cytotoxicity against human K562 cells assessed as reduction in cell viability at 0.1 to 10 uM by trypan blue exclusion assay; format: functional, cell-based; conditions: TDE = time-dependent effect; summary of the method: as §1
NALM-6 = assay: Cytotoxicity against human NALM6 cells assessed as reduction in cell viability at 0.1 to 10 uM by trypan blue exclusion assay; format: functional, cell-based; conditions: TDE = time-dependent effect; summary of the method: as §1
[10] = Cell cycle arrest in human NALM6 cells assessed as reduction of cells in G2/M phase after 48 hrs using propidium iodide by FACS analysis; format: functional, cell-based; conditions: NALM-6
Summary of the method: (§2)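 Reh and Nalm6 cells exposed 48 h to 0.1, 0.5, 1 and 5 µM, harvested, stained with propidium iodide and analysed by flow cytometry. Gated fractions were sub G1, G1, S and G2. DMSO-treated cells served as vehicle control. Three independent experiments for Reh and two for Nalm6.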

[11] = Cell cycle arrest in human NALM6 cells assessed as reduction of cells in G1 phase after 48 hrs using propidium iodide by FACS analysis; format: functional, cell-based; conditions: NALM-6; summary of the method: as §2

SMILES: O=Cc1c(-c2ccc(Br)cc2)nc2sc(Cc3ccccc3)nn12
- Activity (REH [1]): Dose-dependent effect
- GI50 [2]: 2.2 µM
- TGI [2]: 10 µM
- CC50 ([2]; read-out: LC50 (the source's name)): 81.3 µM
- Activity (REH [3]): tde
- Activity (K562 [4]): Dose-dependent effect
- GI50 [5]: 4.2 µM
- LC50 (concentration killing 50% of cells) [5]: 95.5 µM
- TGI [5]: 30.2 µM
- GI50 [6]: 3.5 µM
- TGI [6]: 28.2 µM
- Activity (REH [7]): Active
- Activity (REH [8]): 43.03%
- Activity (K562 [9]): tde
- Activity (NALM-6): tde
- Activity [10]: Dose-dependent effect
- Activity [11]: Dose-dependent effect
